# Entries after “also recorded” stand apart in the source; their conditions may differ. Like-named read-outs stand apart in the source and are kept apart here.
# Tests used:
# [1] = cited from earlier work
# [2] = test system: acetylated H4 in A2780 ovarian cancer cells; experiment: H4 acetylation by immunohistochemistry in paraffin-embedded A2780 cell blocks; type: cell-based, human; conditions: 1 μM for 1 h
# [3] = test system: H4 acetylation in A2780 ovarian cancer model; experiment: Experiment 1: H4 acetylation in vivo, A2780 xenograft; design: species or system NMRI nude mice; conditions: 100 mg/kg single i.v., 1 h
# Summary of the method: (§1)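 Female NMRI nude mice, 6–8 weeks old, received about 10^7 cells with matrigel s.c. into the flank under Hypnorm/Dormicum. They were given 100 mg/kg test compound i.v. or vehicle (L-arginine 200 mg/kg in isotonic sterile saline) and killed after 1 h. Formalin-fixed, paraffin-embedded tumors were immunostained for acetylated H4 (mouse monoclonal T25, acetyl-Lys8/Lys12, 1:13,000; TEG pH 9 retrieval; EnVision+/DAB) and scored 0–3.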
# [4] = test system: H4 acetylation in HCT-116 colon cancer model; experiment: Experiment 1: H4 acetylation in vivo, HCT-116 xenograft; design: species or system NMRI nude mice; conditions: 100 mg/kg single i.v., 1 h
# Summary of the method: as §1
# [5] = test system: H4 acetylation in A548 lung cancer model; experiment: Experiment 1: H4 acetylation in vivo, A549 xenograft; design: species or system NMRI nude mice; conditions: 100 mg/kg single i.v., 1 h
# Summary of the method: as §1
# [6] = test system: H4 acetylation in PC-3 prostate cancer model; experiment: Experiment 1: H4 acetylation in vivo, PC-3 xenograft; design: species or system NMRI nude mice; conditions: 100 mg/kg single i.v., 1 h
# Summary of the method: as §1
# [7] = test system: H4 acetylation in MCF-7 model; experiment: Experiment 1: H4 acetylation in vivo, MCF-7 xenograft; design: species or system NMRI nude mice; conditions: 100 mg/kg single i.v., 1 h
# Summary of the method: as §1
# [8] = test system: acetylated H4 in A2780 xenograft; experiment: Experiment 2: H4 acetylation in A2780 biopsies and representative tumors; type: in vivo, NMRI nude mice; conditions: 100 mg/kg i.v., 1 h, A2780, Fig. 4A
# Summary of the method: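 Mice bearing HCT-116, A2780, PC-3 or MCF-7 tumors (500–1000 mg) received 100 mg/kg test compound i.v. or vehicle and were killed after 1 h. Biopsies were taken with an 18G needle, aspirating while rotating. Biopsies and the remaining tumor were formalin-fixed, paraffin-embedded and stained with anti-acetyl-H4 T25 (1:13,000). Staining was scored negative, weak, moderate or strong (0–3).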
# [9] = test system: H4 acetylation in A2780 biopsies and tumors; experiment: Experiment 3: time dependence of H4 acetylation in A2780 biopsies and tumors; type: in vivo, NMRI nude mice; conditions: for H4 acetylation, 1 h biopsy / H4 acetylation, 2 h biopsy / H4 acetylation, 3 h biopsy / H4 acetylation, 3 h tumor / H4 acetylation, 6 h biopsy / H4 acetylation, 6 h tumor: individual mice
# Summary of the method: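 Sixteen NMRI nude mice with small (300–400 mg) or large (1500–1800 mg) A2780 s.c. tumors received 100 mg/kg test compound i.v. at time zero. A pretreatment biopsy (large tumors only) and one post-dose 18G needle biopsy (1–6 h) were taken under isoflurane. Whole tumors were excised at 3, 6 or 24 h. Paraffin sections were stained with T25 anti-acetyl-H4 (1:13,000) and scored 0–3.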
# [10] = test system: p21 expression in A2780 xenograft; experiment: Experiment 3: p21 expression in A2780 biopsies and tumors; type: in vivo, NMRI nude mice
# Summary of the method: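 In A2780 xenografts (small 300–400 mg or large 1500–1800 mg), mice received 100 mg/kg test compound i.v. Pretreatment (large tumors) and post-dose needle biopsies were taken between 1 and 6 h; whole tumors were taken at 3, 6 or 24 h. Paraffin sections were immunostained for p21 (monoclonal EA10, 1:80; TEG pH 9 retrieval; EnVision+/DAB) and nuclear versus cytoplasmic staining was recorded.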
# [11] = test system: H4 acetylation in A2780 xenograft tumor; experiment: Experiment 4: H4 acetylation score in A2780 tumor; type: in vivo, NMRI nude mice
# Summary of the method: (§2)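 Groups of 3–4 NMRI nude mice with s.c. A2780 xenografts (500–1000 mg) received a single 200 mg/kg test compound dose i.v. or vehicle (L-arginine 400 mg/kg in isotonic sterile saline). Mice were killed at 15 min, 30 min, 1, 2 or 3 h. Tumor and spleen were halved, and one part was immunostained with T25 anti-acetyl-H4. Scores were 0–3 per mouse, averaged per time point.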
# [12] = test system: H4 acetylation in spleen; experiment: Experiment 4: H4 acetylation score in spleen; type: in vivo, NMRI nude mice; conditions: 200 mg/kg i.v.
# Summary of the method: as §2
# [13] = Experiment 4: belinostat in plasma, tumor and spleen by LC-MS/MS; type: in vivo, NMRI nude mice
# Summary of the method: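 A2780 xenograft mice received 200 mg/kg i.v. once; lithium-heparin plasma, tumor and spleen were collected at 15 min–3 h. Plasma was protein-precipitated with a 13C-labelled internal standard, dried and redissolved in 10% HCOOH/ACN. Tissues were homogenized in water/ACN/methanol containing internal standard (1 μg/ml). Analysis used LC-MS/MS on UPLC C18 (0.05% HCOOH/ACN, 5 min gradient, 0.5 ml/min), reporting ng/ml plasma and ng/g tissue.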
# [14] = test system: H4 acetylation in peripheral canine blood; conditions: 10 min after i.v. infusion given over 45 min, total dose 50 mg/kg; cited from earlier work
# [15] = test system: H4 acetylation in histones extracted from A2780 cells; conditions: cited from earlier work
# [16] = test system: H4 acetylation in peripheral blood from A2780 xenografts; conditions: 3 h after treatment, 40 mg/kg i.p.; cited from earlier work
# [17] = test system: histone acetylation in peripheral blood lymphocytes; conditions: clinical study; cited from earlier work
# [18] = 100 mg/kg i.v., large tumors (1500–1800 mg)
# [19] = 100 mg/kg i.v., small tumors (300–400 mg)
# [20] = 200 mg/kg i.v., individual mice
# [21] = 200 mg/kg i.v., individual mice, listed as Belinostat
# [22] = single treatment 200 mg/kg i.v.
# [23] = individual mice, listed as Belinostat
compound,measurement,setting,value
Nc1ccccc1NC(=O)c1ccc(CNC(=O)OCc2cccnc2)cc1 [MS-275],pharmacokinetics (linearity),[1],"linear, dose-independent"
O=C(/C=C/c1cccc(S(=O)(=O)Nc2ccccc2)c1)NO [belinostat],H4 acetylation,[2],strong (strong (score=3))
same,H4 acetylation signal,[3],strongest signal
same,H4 acetylation,[4],caused H4 acetylation
same,H4 acetylation,[5],caused H4 acetylation
same,H4 acetylation,[6],Weak
same,H4 acetylation,[7],Weak
same,H4 acetylation in both biopsies and tumors,[8],strong (III) or moderate (IV)
same,H4 acetylation after 6 and 24 h,[9]; 100 mg/kg i.v.,weak or no
same,"H4 acetylation, general findings at 3 h",[9]; 100 mg/kg i.v.,weak or moderate
same,"H4 acetylation in biopsy, same mouse (Fig. 4B)","[9]; 100 mg/kg i.v., 1 h after treatment",strong (strong (score=3))
same,removed tumors with strong H4 acetylation,"[9]; 100 mg/kg i.v., 3 h after treatment",1/10
same,acetylation period,"[9]; 100 mg/kg i.v., Experiment 3, not extended at 200 mg/kg",1 to 2 h
same,"H4 acetylation in tumor, same mouse (Fig. 4B)","[9]; 100 mg/kg i.v., after 3 h",weak (weak (score=1))
same,"H4 acetylation, 1 h biopsy",[9]; [18],Strong
same,"H4 acetylation, 2 h biopsy",[9]; [18],Strong
same,"H4 acetylation, 3 h biopsy",[9]; [18],Strong
same,"H4 acetylation, 3 h tumor",[9]; [18],Moderate and Weak
same,"H4 acetylation, 6 h biopsy",[9]; [18],Weak
same,"H4 acetylation, 6 h tumor",[9]; [18],Weak
same,"H4 acetylation, all biopsies collected 2 h after treatment","[9]; 100 mg/kg i.v., n=4",strong (strong (score=3))
same,"H4 acetylation, all biopsies collected 1 h after treatment","[9]; 100 mg/kg i.v., n=5",strong (strong (score=3))
same,"H4 acetylation, 1 h biopsy",[9]; [19],Strong
same,"H4 acetylation, 2 h biopsy",[9]; [19],Strong
same,"H4 acetylation, 3 h biopsy",[9]; [19],Moderate; also recorded: Strong
same,"H4 acetylation, 3 h tumor",[9]; [19],Weak and Moderate and Strong
same,"H4 acetylation, 6 h biopsy",[9]; [19],Weak
same,"H4 acetylation, 6 h tumor",[9]; [19],Weak
same,time at which H4 acetylation reached base line level,"[9]; after treatment, A2780 xenograft",3 h
same,biopsies with moderate cytoplasmic p21 expression,"[10]; 100 mg/kg i.v., 2 h, one of four biopsies",25%
same,tumors with strong cytoplasmic p21 expression,"[10]; 100 mg/kg i.v., 3 h, 10 tumors",10%
same,tumors with weak cytoplasmic p21 expression,"[10]; 100 mg/kg i.v., 3 h, 10 tumors",50%
same,"cytoplasmic p21 expression, all biopsies removed after 6 h","[10]; 100 mg/kg i.v., 6 h",moderate-to-strong
same,tumors with strong cytoplasmic p21 expression,"[10]; 100 mg/kg i.v., 6 h, four tumors",25%
same,cytoplasmic p21 expression after 24 h,"[10]; 100 mg/kg i.v., 24 h",disappeared
same,time of p21 induction in the cytoplasm,[10]; after belinostat treatment,about 3 h
same,"H4 acetylation (score), tumor, 15 min",[11]; [20],weak-to-moderate
same,"H4 acetylation (score), tumor, 1 h",[11]; [20],strong (strong (score=3))
same,"H4 acetylation (score), tumor, 3 h",[11]; [20],weak and moderate
same,"H4 acetylation (score), tumor, 15 min",[11]; [21],Moderate (2); also recorded: No (0); also recorded: Weak (1)
same,"H4 acetylation (score), tumor, 30 min",[11]; [21],Moderate (2); also recorded: Strong (3); also recorded: Weak (1)
same,"H4 acetylation (score), tumor, 1 h",[11]; [21],Strong (3)
same,"H4 acetylation (score), tumor, 2 h",[11]; [21],Moderate (2); also recorded: Strong (3)
same,"H4 acetylation (score), tumor, 3 h",[11]; [21],Moderate (2); also recorded: Weak (1)
same,"H4 acetylation score, tumor, mean, 15 min","[11]; 200 mg/kg i.v., score 0-3",1.25
same,"H4 acetylation score, tumor, mean, 30 min","[11]; 200 mg/kg i.v., score 0-3",2
same,"H4 acetylation score, tumor, mean, 1 h","[11]; 200 mg/kg i.v., score 0-3",3
same,"H4 acetylation score, tumor, mean, 2 h","[11]; 200 mg/kg i.v., score 0-3",2.33
same,"H4 acetylation score, tumor, mean, 3 h","[11]; 200 mg/kg i.v., score 0-3",1.67
same,time at which increased acetylated H4 was detected in tumor tissue,[11]; [22],15 min
same,time of maximal H4 acetylation level,[11]; [22],1 h
same,"H4 acetylation (score), spleen, 2 h",[12]; individual mice,Moderate (2)
same,"H4 acetylation (score), spleen, 15 min",[12]; [23],Moderate (2); also recorded: Weak (1)
same,"H4 acetylation (score), spleen, 30 min",[12]; [23],Strong (3); also recorded: Moderate (2)
same,"H4 acetylation (score), spleen, 1 h",[12]; [23],Strong (3); also recorded: Moderate (2)
same,"H4 acetylation (score), spleen, 3 h",[12]; [23],Weak (1); also recorded: No (0)
same,"H4 acetylation score, spleen, mean, 15 min",[12]; score 0-3,1.5
same,"H4 acetylation score, spleen, mean, 30 min",[12]; score 0-3,2.5
same,"H4 acetylation score, spleen, mean, 1 h",[12]; score 0-3,2.75
same,"H4 acetylation score, spleen, mean, 2 h",[12]; score 0-3,2
same,"H4 acetylation score, spleen, mean, 3 h",[12]; score 0-3,0.67
same,distribution to tumor and spleen tissue,[13]; 200 mg/kg i.v. single dose,similar
same,belinostat plasma concentration at maximal acetylation,"[13]; 200 mg/kg i.v., 1 h after treatment, Fig. 8",above 10^3 ng/ml
same,H4 acetylation in peripheral canine blood,[14],increased
same,H4 acetylation in histones extracted from A2780 cells,[15]; 30 min after treatment with 1 μM,increased
same,H4 acetylation in histones extracted from A2780 cells,"[15]; 3 h after treatment, 1 μM",returned to base line levels
same,H4 acetylation in peripheral blood from A2780 xenografts,[16],returned to base line levels
"O=C(CCCCCCC(=O)Nc1ccccc1)NO [vorinostat, suberoylanilide hydroxamic acid]",pharmacokinetics (linearity),[1]; dose proportional increases in Cmax and AUC,linear
same,half-life of acetylated histones at higher doses,[17],increased

# Source: paper PMC2774150 (Apmis, 2008)
